Published values from different studies.
Each line is one published result; the experiments were not run side by side.
Target: Homeodomain-interacting protein kinase 4 (HIPK4, Homo sapiens, UniProt Q8NE63)
Residues used in one study (Q8NE63 1-616): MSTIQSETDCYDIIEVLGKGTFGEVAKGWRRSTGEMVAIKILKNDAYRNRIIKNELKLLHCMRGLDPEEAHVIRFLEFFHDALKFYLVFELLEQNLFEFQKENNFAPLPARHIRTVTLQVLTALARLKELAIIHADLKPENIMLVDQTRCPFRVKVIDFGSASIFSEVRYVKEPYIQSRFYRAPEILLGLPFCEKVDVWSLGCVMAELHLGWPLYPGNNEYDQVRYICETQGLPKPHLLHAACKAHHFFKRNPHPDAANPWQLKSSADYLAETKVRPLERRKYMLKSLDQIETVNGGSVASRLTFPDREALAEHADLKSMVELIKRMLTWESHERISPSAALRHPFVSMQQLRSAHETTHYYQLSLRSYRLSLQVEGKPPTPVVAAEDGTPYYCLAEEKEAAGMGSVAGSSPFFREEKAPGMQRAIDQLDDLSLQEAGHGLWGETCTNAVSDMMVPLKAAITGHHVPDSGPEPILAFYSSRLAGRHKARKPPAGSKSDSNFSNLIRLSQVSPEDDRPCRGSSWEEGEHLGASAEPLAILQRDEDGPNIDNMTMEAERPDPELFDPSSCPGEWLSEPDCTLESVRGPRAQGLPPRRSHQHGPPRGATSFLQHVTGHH

SMILES	read-out	action	technique	tested at	quantity	value
O=C(O)c1ccc2c(c1)nc(Nc1ccccc1Cl)c1ncncc12	enzyme activity	inhibitor	radiometric	1 µM	remaining activity	-3%
O=C(Nc1cnn(-c2csc(C(=O)NC3COC3)c2)c1)Nc1c(F)cccc1Cl	enzyme activity	inhibitor	–	5 µM	remaining activity	111%
O=C1NC(=O)c2cc(Nc3ccc(F)cc3)c(Nc3ccc(F)cc3)cc21	cell-free assay	–	–	0.5 µM	remaining signal	82.5%
CCCS(=O)(=O)Nc1ccc(F)c(C(=O)c2c[nH]c3ncc(-c4ccc(Cl)cc4)cc23)c1F	enzyme activity	inhibitor	–	1 µM	inhibition	< 10%
CC(=O)c1c(NS(C)(=O)=O)c2cc(-c3ccc(Cl)cc3)c(-c3ccc(Cl)cc3Cl)nc2n(C)c1=O	cell-free assay	–	competition with immobilised ligand	1 µM	remaining binding	93%
COc1cc2c(N3CCN(C(=O)Nc4ccc(OC(C)C)cc4)CC3)ncnc2cc1OCCCN1CCCCC1	cell-free assay	–	–	0.5 µM	remaining signal	99.5%
O=C(O)c1ccc2c(c1)nc(Nc1ccc(F)c(Cl)c1)c1ncncc12	enzyme activity	inhibitor	radiometric	1 µM	remaining activity	6%
CO[C@@H](C)c1c(Nc2ccc([C@@H](N(C)C(=O)C3CCS(=O)(=O)CC3)C(F)(F)F)cc2)cnc2cc(Cl)nn12	cell-free assay	–	competition with immobilised ligand	1 µM	remaining binding	100%
COc1cc2ncnc(Nc3ccc(Oc4ccccc4)cc3C)c2cc1OC	enzyme activity	inhibitor	–	1 µM	inhibition	4%
N#CCCc1ccc2c(c1)-c1[nH]c3ccc([N+](=O)[O-])cc3c1CC(=O)N2	cell-free assay	–	–	0.5 µM	remaining signal	113%
N#CC1(c2ccccn2)CCN(Cc2cc(C(=O)N3CCCC3)c(=O)n3ccccc23)CC1	cell-free assay	–	competition with immobilised ligand	1 µM	remaining binding	67%
O=C(O)c1ccc2c(c1)nc(Nc1cccc(F)c1)c1ncncc12	enzyme activity	inhibitor	radiometric	1 µM	remaining activity	52%
CCC(=O)N[C@@H]1CC[C@H](C(=O)N(C)c2ccc(-c3nc4ccccc4o3)cc2)C1	cell-free assay	–	competition with immobilised ligand	1 µM	remaining binding	100%
O=C(O)c1ccc2c(c1)nc(Nc1ccc3ccccc3c1)c1ncncc12	enzyme activity	inhibitor	radiometric	1 µM	remaining activity	109%
O=C(Nc1cnc(Oc2ccc(F)cc2)nc1)N1CCc2ncccc2[C@@H]1c1ccc(F)cc1	cell-free assay	–	competition with immobilised ligand	1 µM	remaining binding	100%
Nc1ncnc2occ(-c3ccc(NC(=O)Nc4cc(C(F)(F)F)ccc4F)cc3)c12	cell-free assay	inhibitor	–	20 µM	remaining signal	0.95%
O=C(O)c1ccc2c(c1)nc(Nc1ccc(F)c(Cl)c1)c1ccncc12	enzyme activity	inhibitor	radiometric	1 µM	remaining activity	75%
CCCOc1ccc([C@@H]2[C@@H](C(=O)O)[C@H](c3ccc4c(c3)OCO4)CN2CC(=O)Nc2c(CC)cccc2CC)cc1	cell-free assay	–	competition with immobilised ligand	1 µM	remaining binding	65%
O=C(O)c1ccc2c(c1)nc(NCCc1cccc(F)c1)c1ncncc12	enzyme activity	inhibitor	radiometric	1 µM	remaining activity	10%
CNC(=O)c1cc(Oc2ccc(NC(=O)Nc3ccc(Cl)c(C(F)(F)F)c3)cc2)ccn1	cell-free assay	–	–	0.5 µM	remaining signal	4.85%
